Molecules are shown by their SMILES.

Usually IC50 stands for the concentration that gives 50% inhibition.

The subject of one series is L6. Put plainly: Cytotoxicity against rat L6 cells assessed as growth inhibition after 72 hrs by fluorometric analysis. It is filed as cell-based. The settings on record: L6, 72 h. The gist of the method:
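Mammalian L6 cell growth inhibition; IC50 taken as the average of at least two independent assays, each run in duplicate.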

A short description of series [1]: Inhibition of recombinant Plasmodium falciparum FabI using crotonoyl-CoA as substrate assessed as consumption of NADH after 10 mins. A digest of the protocol: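 Recombinant PfFabI inhibition was followed spectrophotometrically. IC50 is the concentration giving 50% inhibition, reported as the mean of three independent experiments.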
The subject of series [2] is Plasmodium falciparum. Put plainly: Antiplasmodial activity against chloroquine/pyrimethamine-resistant Plasmodium falciparum K1 assessed as growth inhibition after […] by [3H]-hypoxanthine incorporation assay. It is filed as functional, organism-based. A digest of the protocol:
(§1)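 Tested against the chloroquine- and pyrimethamine-resistant K1 strain, with chloroquine as the standard drug. Growth was read by [3H]hypoxanthine incorporation. IC50 was taken from graphically plotted dose–response curves and averaged over at least two independent assays run in duplicate.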

Series [3] is described as follows: Selectivity index, ratio of IC50 for rat L6 cells to IC50 for chloroquine/pyrimethamine-resistant Plasmodium falciparum K1. It is filed as toxicity, cell-based. The settings on record: rat L6 cells (cytotoxicity) versus Plasmodium falciparum K1, read-out: Ratio IC50. The gist of the method:
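Ratio of the rat L6 cell growth-inhibition IC50 to the P. falciparum K1 IC50, calculated per WHO/TDR guidelines. Each cell IC50 is the average of at least two independent assays run in duplicate.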

Series [4] concerns the target T1, 3-oxoacyl-(Acyl-carrier protein) reductase (Plasmodium falciparum (isolate 3D7), UniProt Q8I2S7).
T1 sequence (Q8I2S7 whole entry): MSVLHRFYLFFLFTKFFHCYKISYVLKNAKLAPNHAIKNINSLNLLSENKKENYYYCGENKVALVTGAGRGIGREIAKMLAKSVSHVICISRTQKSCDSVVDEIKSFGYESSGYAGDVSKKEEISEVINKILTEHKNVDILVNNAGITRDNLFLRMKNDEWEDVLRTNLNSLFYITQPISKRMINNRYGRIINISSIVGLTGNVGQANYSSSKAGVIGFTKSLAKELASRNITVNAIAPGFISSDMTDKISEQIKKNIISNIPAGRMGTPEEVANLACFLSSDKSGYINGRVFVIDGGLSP
The series is described as follows: Inhibition of recombinant Plasmodium falciparum 3D7 FabG using acetoacetyl-CoA as substrate after 10 mins in presence of NADPH.

For another series, the target named is T2, Fatty acid synthase (Plasmodium falciparum, UniProt Q965D7).
T2 sequence (Q965D7 whole entry): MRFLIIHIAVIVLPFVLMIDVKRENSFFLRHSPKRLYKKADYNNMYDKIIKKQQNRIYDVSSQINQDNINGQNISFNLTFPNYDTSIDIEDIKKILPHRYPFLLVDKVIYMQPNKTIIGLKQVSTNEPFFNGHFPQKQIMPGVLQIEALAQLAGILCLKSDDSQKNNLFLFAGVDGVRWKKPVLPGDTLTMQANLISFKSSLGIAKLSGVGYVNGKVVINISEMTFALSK
The series is described as follows: Inhibition of recombinant Plasmodium falciparum FabZ using crotonoyl-CoA as substrate after 10 mins. A digest of the protocol:
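Recombinant enzymes PfFabG and PfFabZ were used. IC50 is the concentration giving 50% inhibition, reported as the mean of three independent experiments.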

The test system of series [5] is Plasmodium falciparum. Put plainly: Antiplasmodial activity against asexual blood stage form of Plasmodium falciparum assessed as growth inhibition after 72 hrs by [3H]-hypoxanthine incorporation assay. Format: functional, organism-based. A digest of the protocol: as §1
Series [6] is described as follows: Inhibition of Plasmodium falciparum FabI using crotonoyl-CoA as substrate by UV-Vis spectrophotometric analysis in presence of NADH. A digest of the protocol: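 Recombinant PfFabI enzyme, spectrophotometric read-out; IC50 (concentration giving 50% inhibition) reported as the mean of three independent experiments.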

For `COc1cc([C@@H]2c3cc4c(cc3[C@H](O)[C@H]3COC(=O)[C@H]23)OCO4)cc(OC)c1OC` [PODOFILOX], in the series with L6, the half-maximal inhibitory concentration (IC50) turned out to be 0.006 µM.

As for `CCc1cc(=O)oc2ccc(Oc3ccc(Cl)cc3O)cc12`, the IC50 was determined as 11 µM in series [1], 5.6 µM with Plasmodium falciparum [2] and 142 µM with L6. Moreover, in series [3], the selectivity ratio turned out to be 25.6.

For `O=c1oc2ccccc2cc1Oc1ccc(Cl)cc1O`, the half-maximal inhibitory concentration (IC50) in series [4] is more than 100 µM; in series [1], 5.5 µM; with Plasmodium falciparum [2], 15 µM; in the series on L6 it was 108 µM; at Fatty acid synthase, more than 100 µM. For the same compound, the selectivity ratio in series [3] is 7.2.

For `Cc1cc(=O)oc2cc(Oc3ccc(Cl)cc3O)ccc12`, the concentration for half-maximal inhibition (IC50) in series [4] was more than 100 µM; in series [1] it was 0.25 µM; in the series with Plasmodium falciparum [2], 9.5 µM; in the series on L6, 85.9 µM; at Fatty acid synthase it was more than 100 µM. For the same compound, the selectivity ratio in series [3] was found to be 9.

With `O=c1ccc2ccc(Oc3ccc(Cl)cc3O)cc2o1`, the IC50 in series [1] is 2.7 µM; in the series on Plasmodium falciparum [2], 9.3 µM; in the series on L6, 188 µM. In addition, in series [3], the selectivity ratio worked out at 20.1.

In the case of `O=c1oc2cc(O)ccc2cc1Oc1ccc(Cl)cc1O`, the IC50 was 99 µM in series [4]; 6 µM in series [1]; more than 15 µM in the series with Plasmodium falciparum [2]; 144 µM in the series on L6; 16.3 µM at Fatty acid synthase.

Turning to `O=C(O[C@@H]1Cc2c(O)cc(O)cc2O[C@@H]1c1cc(O)c(O)c(O)c1)c1cc(O)c(O)c(O)c1` [EPIGALOCATECHIN GALLATE], the IC50 on Fatty acid synthase worked out at 0.03 µM.

As to `Cc1c(Oc2ccc(Cl)cc2O)c(=O)oc2cc(O)ccc12`, the IC50 in series [4] was more than 100 µM; in series [1], 15 µM; with Plasmodium falciparum [2], more than 15 µM; in the series with L6, 96.3 µM; at Fatty acid synthase, 28 µM.

Regarding `O=c1oc2cc(O)ccc2cc1-c1ccc(Oc2ccc(Cl)cc2O)cc1`, the IC50 in series [4] is more than 100 µM; in series [1] it was 0.45 µM; in the series on Plasmodium falciparum [2] it was 8 µM; with L6, 41 µM; at Fatty acid synthase, 10 µM. The selectivity ratio in series [3] came to 5.1.

`CCc1cc(=O)oc2cc(Oc3ccc(Cl)cc3O)ccc12`: the half-inhibitory concentration (IC50) was more than 100 µM in series [4]; 0.27 µM in series [1]; 5.7 µM with Plasmodium falciparum [2]; 84.8 µM in the series with L6; more than 100 µM on Fatty acid synthase. Also, the selectivity ratio in series [3] amounted to 14.9.

Regarding `O=c1oc2ccc(O)cc2cc1Oc1ccc(Cl)cc1O`, the concentration for half-maximal inhibition (IC50) in series [4] is more than 100 µM; in series [1] it was 14 µM; in the series on Plasmodium falciparum [2] it was more than 15 µM; in the series on L6, 134 µM; on Fatty acid synthase, more than 100 µM.

With `O=c1oc2cc(O)cc(O)c2cc1Oc1ccc(Cl)cc1O`, the IC50 is more than 100 µM in series [4]; 44 µM in series [1]; more than 15 µM in the series with Plasmodium falciparum [2]; 128 µM in the series on L6; 90 µM at Fatty acid synthase.

As for `Oc1cc(Cl)ccc1Oc1ccc(Cl)cc1Cl` [TRICLOSAN], the concentration for half-maximal inhibition (IC50) in series [1] was 0.05 µM; in the series on Plasmodium falciparum [2], 1.51 µM; in the series on Plasmodium falciparum [5], 1 µM; in series [6] it was 0.05 µM.

With `Cc1c(Oc2ccc(Cl)cc2O)c(=O)oc2ccccc12`, the IC50 in series [4] was more than 100 µM; in series [1] it was 12 µM; in the series on Plasmodium falciparum [2], more than 15 µM; with L6 it was 51.5 µM; on Fatty acid synthase, 13 µM.

`O=c1ccc2cc(Oc3ccc(Cl)cc3O)ccc2o1`: the IC50 in series [1] is 0.63 µM; in the series with Plasmodium falciparum [2] it was 10.7 µM; in the series with L6, 96.2 µM. Also, the selectivity ratio in series [3] came to 9.

As to `Cc1cc(=O)oc2ccc(Oc3ccc(Cl)cc3O)cc12`, the IC50 in series [1] was determined as 14.2 µM; with Plasmodium falciparum [2], 15.6 µM; in the series with L6, 35.5 µM. The selectivity ratio in series [3] came out at 2.2.

The values above are taken from ChEMBL document CHEMBL2424603, “Design, synthesis, and biological and crystallographic evaluation of novel inhibitors of Plasmodium falciparum enoyl-ACP-reductase (PfFabI)” (J Med Chem, 2013).
